These results are taken from ChEMBL document CHEMBL3098022, “Multifunctional cholinesterase and amyloid Beta fibrillization modulators. Synthesis and biological investigation” (ACS Med Chem Lett, 2013).

One experiment has as its target Cholinesterase (Homo sapiens, UniProt P06276). As to the kind of experiment: Inhibition of human butyrylcholine esterase.
In experiment [1] the target is T1, Acetylcholinesterase (Homo sapiens, UniProt P22303). As to the kind of experiment: Inhibition of human acetylcholine esterase.
The next experiment is filed under the species Homo sapiens. As to the kind of experiment: Selectivity ratio of Ki for human acetylcholine esterase to Ki for human butyrylcholine esterase.
Experiment [2] deals with T1, Acetylcholinesterase. As to the kind of experiment: Inhibition of human acetylcholine esterase-induced amyloid beta (1 to 40) aggregation by ThT-based fluorescence assay.
Experiment [3] addresses T1, Acetylcholinesterase. As to the kind of experiment: Inhibition of human acetylcholine esterase-induced amyloid beta (1 to 40) aggregation at 100 uM by ThT-based fluorescence assay.
The target in experiment [4] is T2, Amyloid-beta precursor protein (Homo sapiens, UniProt P05067). As to the kind of experiment: Inhibition of amyloid beta (1 to 42) aggregation (unknown origin) after 24 hrs by ThT-based fluorescence assay.
The target in experiment [5] is T2, Amyloid-beta precursor protein. Nature of the experiment: Inhibition of amyloid beta (1 to 42) aggregation (unknown origin) at 5 uM by ThT-based fluorescence assay.
Experiment [6] has the same target. As to the kind of experiment: Inhibition of amyloid beta (1 to 42) oligomerization (unknown origin) assessed as oligomer stabilization at 200 uM after 6 hrs by capillary electrophoresis method.
Experiment [7] has the same target. Nature of the experiment: Inhibition of amyloid beta (1 to 42) oligomerization (unknown origin) assessed as stable smaller oligomer formation at 500 uM after 24 hrs by capillary electrophoresis method.
For experiment [8] the target is unchanged. As to the kind of experiment: Inhibition of amyloid beta (1 to 42) oligomerization (unknown origin) assessed as disaggregation of toxic oligomers and precipitation at 200 to 500 uM by transmission electron microscopy relative to control.
The target is the same in experiment [9]. As to the kind of experiment: Inhibition of amyloid beta (1 to 42) oligomerization (unknown origin) assessed as depletion of higher molecular weight oligomers formation at 200 to 500 uM by capillary electrophoresis method. To be noted: TDE = time-dependent effect.
For experiment [10] the target is unchanged. Nature of the experiment: Inhibition of amyloid beta (1 to 42) oligomerization (unknown origin) assessed as oligomer stabilization at 200 uM after 2 days by capillary electrophoresis method.
Experiment [11] shares this target. As to the kind of experiment: Inhibition of amyloid beta (1 to 42) oligomerization (unknown origin) assessed as depletion of higher molecular weight oligomers after 6 hrs to 2 days by capillary electrophoresis method.
Experiment [12] has the same target. Nature of the experiment: Inhibition of amyloid beta (1 to 42) oligomerization (unknown origin) assessed as oligomer stabilization at 200 uM measured immediately by capillary electrophoresis method.
The target is the same in experiment [13]. As to the kind of experiment: Inhibition of amyloid beta (1 to 42) oligomerization (unknown origin) assessed as inhibition of toxic aggregate formation at 500 uM after 24 hrs by capillary electrophoresis method.
Experiment [14] has the same target. Nature of the experiment: Inhibition of amyloid beta (1 to 42) oligomerization (unknown origin) assessed as amorphous aggregates formation at 50 to 500 uM by transmission electron microscopy. In a few lines:
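Aβ1-42 samples were imaged by transmission electron microscopy with 50 µM test compound added, n = 2.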

Activity calls are given as the source filed them. No cut-off for these calls is given here.

T1 sequence (P22303 whole entry): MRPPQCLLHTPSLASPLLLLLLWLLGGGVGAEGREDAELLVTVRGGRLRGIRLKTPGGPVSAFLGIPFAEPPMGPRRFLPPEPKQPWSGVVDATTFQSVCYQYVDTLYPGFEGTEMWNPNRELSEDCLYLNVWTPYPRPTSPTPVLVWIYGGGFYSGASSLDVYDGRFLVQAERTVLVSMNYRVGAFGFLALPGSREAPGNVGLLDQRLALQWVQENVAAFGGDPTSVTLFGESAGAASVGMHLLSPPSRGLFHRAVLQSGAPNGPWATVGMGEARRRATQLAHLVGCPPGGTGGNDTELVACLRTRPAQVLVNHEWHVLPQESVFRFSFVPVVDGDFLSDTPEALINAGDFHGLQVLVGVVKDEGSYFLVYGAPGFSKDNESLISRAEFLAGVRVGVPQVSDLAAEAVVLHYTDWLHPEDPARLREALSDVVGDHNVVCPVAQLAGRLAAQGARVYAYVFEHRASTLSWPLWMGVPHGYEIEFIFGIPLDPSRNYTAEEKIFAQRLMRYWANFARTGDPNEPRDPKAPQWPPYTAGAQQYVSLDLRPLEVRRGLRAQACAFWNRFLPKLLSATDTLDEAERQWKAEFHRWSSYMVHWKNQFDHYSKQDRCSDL
Cholinesterase, sequence (P06276 whole entry): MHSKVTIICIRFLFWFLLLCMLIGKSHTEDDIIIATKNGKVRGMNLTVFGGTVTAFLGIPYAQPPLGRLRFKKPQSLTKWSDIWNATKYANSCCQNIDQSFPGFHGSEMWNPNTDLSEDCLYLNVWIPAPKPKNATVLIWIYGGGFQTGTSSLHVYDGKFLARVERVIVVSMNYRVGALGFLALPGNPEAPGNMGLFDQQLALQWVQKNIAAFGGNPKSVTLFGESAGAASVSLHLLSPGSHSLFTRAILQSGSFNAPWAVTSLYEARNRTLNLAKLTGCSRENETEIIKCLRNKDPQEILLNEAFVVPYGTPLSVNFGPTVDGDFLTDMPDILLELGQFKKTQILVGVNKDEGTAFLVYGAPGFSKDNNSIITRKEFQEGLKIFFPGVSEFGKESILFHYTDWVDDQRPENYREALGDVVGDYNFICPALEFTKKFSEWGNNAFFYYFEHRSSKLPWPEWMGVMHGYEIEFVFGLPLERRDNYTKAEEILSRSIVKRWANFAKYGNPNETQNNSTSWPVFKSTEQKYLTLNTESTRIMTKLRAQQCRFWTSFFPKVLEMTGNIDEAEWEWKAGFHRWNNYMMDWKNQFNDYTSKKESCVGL
T2 sequence (P05067 whole entry): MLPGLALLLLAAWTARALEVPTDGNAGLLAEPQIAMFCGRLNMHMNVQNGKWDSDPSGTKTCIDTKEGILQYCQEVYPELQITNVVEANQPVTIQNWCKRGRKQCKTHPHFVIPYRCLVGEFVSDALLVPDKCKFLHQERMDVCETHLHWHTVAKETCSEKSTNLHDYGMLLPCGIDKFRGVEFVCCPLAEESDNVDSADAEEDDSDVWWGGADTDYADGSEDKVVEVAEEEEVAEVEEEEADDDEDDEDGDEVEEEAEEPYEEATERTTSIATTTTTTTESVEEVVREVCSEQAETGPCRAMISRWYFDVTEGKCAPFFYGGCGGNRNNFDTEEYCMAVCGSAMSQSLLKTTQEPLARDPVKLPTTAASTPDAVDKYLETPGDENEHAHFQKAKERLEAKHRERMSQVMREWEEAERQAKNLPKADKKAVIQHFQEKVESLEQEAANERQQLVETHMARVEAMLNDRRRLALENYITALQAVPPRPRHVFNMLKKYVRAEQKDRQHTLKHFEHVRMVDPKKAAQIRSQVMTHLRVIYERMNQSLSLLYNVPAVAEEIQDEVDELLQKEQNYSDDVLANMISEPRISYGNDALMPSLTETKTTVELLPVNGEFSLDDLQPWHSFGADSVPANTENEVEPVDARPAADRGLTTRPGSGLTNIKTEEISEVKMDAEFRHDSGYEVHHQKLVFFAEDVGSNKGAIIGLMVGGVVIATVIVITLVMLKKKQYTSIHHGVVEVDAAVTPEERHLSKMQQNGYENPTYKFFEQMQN

The Ki is the dissociation constant of the complex between target and ligand, obtained from inhibition or displacement. Regarding `Nc1cccc2c(NCCCCCCCCNc3c4c(nc5ccccc35)CCCC4)c3c(nc12)CCCC3`, the Ki was 8.26 nM at Cholinesterase and 0.23 nM on Acetylcholinesterase [1]. Also, the Ratio Ki in the experiment filed under Homo sapiens was determined as 0.028.
Usually IC50 stands for the concentration needed to halve the response being measured. Lower therefore signals higher potency. In general, inhibition refers to the relative decrease from the control value, in per cent. As for `CN(CCCCNc1c2c(nc3c(NC(=O)CNC(=O)CC[C@H](NC(=O)CNC(=O)OCc4ccccc4)C(=O)N[C@@H](Cc4ccccc4)C(=O)OCc4ccccc4)cccc13)CCCC2)CCCNc1c2c(nc3ccccc13)CCCC2`, the figures for the IC50 (against Acetylcholinesterase [2]; in experiment [4]) were 113 µM and 51 µM, respectively. Further, the Ki on Cholinesterase came out at 21.3 nM; at Acetylcholinesterase [1] it was 1.48 nM. In addition, the inhibition against Acetylcholinesterase [3] came out at 42%. Moreover, the Ratio Ki in the experiment filed under Homo sapiens turned out to be 0.07.
For the compound `c1ccc2c(NCCCCCCCNc3c4c(nc5ccccc35)CCCC4)c3c(nc2c1)CCCC3`, the inhibition in [5] stood at 8.4%.
For `O=C(CC[C@H](NC(=O)CNC(=O)OCc1ccccc1)C(=O)N[C@@H](Cc1ccccc1)C(=O)OCc1ccccc1)NCC(=O)Nc1cccc2c(NCCCCCCCCNc3c4c(nc5ccccc35)CCCC4)c3c(nc12)CCCC3`, the inhibition in experiment [6] was 87.2%; in experiment [5], 81%; at Acetylcholinesterase [3], 26%; in experiment [9], “tde”; in [11], “Dose-dependent effect”; in [12], 82.5%. Moreover, the inhibition entry in experiment [7], in experiment [8], in experiment [10], in experiment [13] and in [14] was “Active” each time. The inhibitory constant (Ki) at Cholinesterase was found to be 40.9 nM; at Acetylcholinesterase [1], 1.92 nM. In the experiment filed under Homo sapiens, the Ratio Ki came out at 0.038.
`O=[N+]([O-])c1cccc2c(NCCCCCCCCNc3c4c(nc5ccccc35)CCCC4)c3c(nc12)CCCC3`: the results for the inhibitory constant (Ki) on Cholinesterase and at Acetylcholinesterase [1] were 0.06 nM and 0.78 nM, respectively. For the same compound, the Ratio Ki in the experiment filed under Homo sapiens is 13.
With `CN(CCCCNc1c2c(nc3ccccc13)CCCC2)CCCNc1c2c(nc3c(NC(=O)CNC(=O)CC[C@H](NC(=O)CNC(=O)OCc4ccccc4)C(=O)N[C@@H](Cc4ccccc4)C(=O)OCc4ccccc4)cccc13)CCCC2`, the inhibitory constant (Ki) at Cholinesterase turned out to be 61.8 nM; on Acetylcholinesterase [1] it was 5.02 nM. In addition, the inhibition on Acetylcholinesterase [3] came out at 42%. Further, the Ratio Ki in the experiment listed under Homo sapiens was determined as 0.081.
